Results published in ChEMBL document CHEMBL1152866, “Modulation of gene expression via disruption of NF-kappaB signaling by a bacterial small molecule” (Science, 2008).
Activity calls are given as the source filed them. No cut-off for these calls is given here.

Tests used:
[1] = molecular target: T1, Inhibitor of nuclear factor kappa-B kinase subunit alpha (Mus musculus) (UniProt Q60680); assay: Inhibition of LPS-induced IkappaBalpha phosphorylation in C57BL/6 mouse alveolar macrophages measured up to 120 mins by Western blot analysis
T1 sequence (whole entry): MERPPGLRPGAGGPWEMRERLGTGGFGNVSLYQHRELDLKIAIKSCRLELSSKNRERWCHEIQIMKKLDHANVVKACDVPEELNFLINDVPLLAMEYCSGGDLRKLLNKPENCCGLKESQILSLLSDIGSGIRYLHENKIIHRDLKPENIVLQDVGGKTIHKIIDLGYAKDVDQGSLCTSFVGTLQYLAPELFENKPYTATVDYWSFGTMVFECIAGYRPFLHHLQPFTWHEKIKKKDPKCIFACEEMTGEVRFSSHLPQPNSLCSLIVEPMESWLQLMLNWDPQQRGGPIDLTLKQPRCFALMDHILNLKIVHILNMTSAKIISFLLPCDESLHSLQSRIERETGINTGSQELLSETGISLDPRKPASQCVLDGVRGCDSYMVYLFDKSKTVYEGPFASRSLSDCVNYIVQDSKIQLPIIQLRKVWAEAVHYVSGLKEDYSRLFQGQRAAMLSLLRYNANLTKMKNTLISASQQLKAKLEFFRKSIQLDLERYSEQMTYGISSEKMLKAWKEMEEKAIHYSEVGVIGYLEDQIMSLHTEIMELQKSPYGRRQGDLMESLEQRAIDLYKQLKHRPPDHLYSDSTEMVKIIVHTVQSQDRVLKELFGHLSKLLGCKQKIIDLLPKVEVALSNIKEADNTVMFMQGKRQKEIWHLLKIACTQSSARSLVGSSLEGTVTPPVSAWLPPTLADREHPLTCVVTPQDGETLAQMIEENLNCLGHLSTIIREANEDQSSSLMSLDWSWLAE

[2] = molecular target: MAP kinase p38 (Mus musculus) (UniProt P47811+O08911+Q9WUI1+Q9Z1B7); assay: Inhibition of LPS-induced p38 phosphorylation in C57BL/6 mouse alveolar macrophages measured up to 120 mins by Western blot analysis
[3] = molecular target: T2, MAP kinase p38 (Homo sapiens) (UniProt O15264+Q15759+Q16539+P53778); assay: Inhibition of LPS-induced p38 phosphorylation in human THP1 cells measured up to 120 mins by Western blot analysis; assay type: cell-based; conditions: THP-1
[4] = molecular target: Transcription factor p65 (Mus musculus) (UniProt Q04207); assay: Inhibition of LPS-induced RelA phosphorylation in mouse BMDM treated 2 hrs after LPS challenge measured up to 120 mins by Western blot analysis
Mus musculus [5] = species on record: Mus musculus; assay: Induction of IKK activity in mouse BMDM assessed as GST-IkappaBalpha phosphorylation by immunoprecipitation kinase assay
Macrophage [6] = assay: Inhibition of LPS-induced IkappaBalpha mRNA expression in mouse alveolar macrophages after 90 mins by Northern blot analysis; assay type: functional, cell-based
MEF [7] = assay: Inhibition of LPS-induced IkappaBalpha mRNA expression in MEF after 90 mins by Northern blot analysis; assay type: functional, cell-based; conditions: Mus musculus
MEF [8] = assay: Inhibition of LPS-induced RANTES mRNA expression in MEF after 90 mins by Northern blot analysis; assay type: functional, cell-based; conditions: Mus musculus
MEF [9] = assay: Inhibition of LPS-induced IP-10 mRNA expression in MEF after 90 mins by Northern blot analysis; assay type: functional, cell-based; conditions: Mus musculus
BMDM [10] = assay: Inhibition of heat-killed Staphylococcus aureus-induced RANTES mRNA expression in mouse BMDM by Northern blot analysis; assay type: functional, cell-based
BMDM [11] = assay: Inhibition of heat-killed Staphylococcus aureus-induced B7h mRNA expression in mouse BMDM by Northern blot analysis; assay type: functional
BMDM [12] = assay: Inhibition of heat-killed Staphylococcus aureus-induced c-jun mRNA expression in mouse BMDM by Northern blot analysis; assay type: functional, cell-based
[13] = molecular target: T1, Inhibitor of nuclear factor kappa-B kinase subunit alpha (Mus musculus); assay: Inhibition of TNF-induced IkappaBalpha phosphorylation in mouse MEF up to 120 mins by Western blot analysis
MEF [14] = assay: Inhibition of TNF-induced IkappaBbeta expression in mouse MEF up to 120 mins by Western blot analysis; assay type: functional, cell-based
[15] = molecular target: T3, Inhibitor of nuclear factor kappa-B kinase subunit alpha (Homo sapiens) (UniProt O15111); assay: Inhibition of TNF-induced IkappaBalpha phosphorylation in human bronchial epithelial cells up to 120 mins by Western blot analysis; assay type: cell-based; conditions: Epithelial cell
T3 sequence (whole entry): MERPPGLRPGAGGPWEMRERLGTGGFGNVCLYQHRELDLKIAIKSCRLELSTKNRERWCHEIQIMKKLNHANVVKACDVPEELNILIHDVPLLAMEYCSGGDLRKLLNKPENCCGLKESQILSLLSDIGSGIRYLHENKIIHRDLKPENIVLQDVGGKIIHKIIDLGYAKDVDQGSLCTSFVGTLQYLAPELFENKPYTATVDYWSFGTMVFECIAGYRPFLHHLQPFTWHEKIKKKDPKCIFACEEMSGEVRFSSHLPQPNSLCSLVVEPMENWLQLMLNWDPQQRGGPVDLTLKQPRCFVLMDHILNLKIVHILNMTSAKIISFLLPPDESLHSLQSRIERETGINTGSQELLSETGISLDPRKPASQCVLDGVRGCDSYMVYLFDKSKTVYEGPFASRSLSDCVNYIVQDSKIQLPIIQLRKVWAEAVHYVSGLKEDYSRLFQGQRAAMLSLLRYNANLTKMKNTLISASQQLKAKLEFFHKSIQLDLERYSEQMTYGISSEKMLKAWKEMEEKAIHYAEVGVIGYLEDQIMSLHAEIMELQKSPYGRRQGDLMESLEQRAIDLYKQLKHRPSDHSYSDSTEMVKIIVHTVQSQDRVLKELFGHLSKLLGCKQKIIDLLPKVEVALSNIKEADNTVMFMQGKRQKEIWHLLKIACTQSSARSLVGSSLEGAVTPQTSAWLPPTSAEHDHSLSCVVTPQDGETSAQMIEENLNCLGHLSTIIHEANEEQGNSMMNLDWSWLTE

[16] = molecular target: Transcription factor p65 (Homo sapiens) (UniProt Q04206); assay: Inhibition of TNF-induced RelA phosphorylation in human bronchial epithelial cells up to 120 mins by Western blot analysis; assay type: cell-based; conditions: Epithelial cell
[17] = molecular target: T2, MAP kinase p38 (Homo sapiens); assay: Inhibition of TNF-induced p38 phosphorylation in human bronchial epithelial cells up to 120 mins by Western blot analysis; assay type: cell-based; conditions: Epithelial cell
Mus musculus [18] = species on record: Mus musculus; assay: Suppression of LPS-induced TNF expression in C57BL/6 transgenic mouse bearing TNF-reporter after 2 hrs by luciferase reporter gene assay; assay type: functional, organism-based
Summary of the method: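 Animals received an injection of vehicle, LPS, C12, or LPS plus C12. Whole-animal bioluminescence was recorded 2 hours after injection as the read-out of reporter activity.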

Epithelial cell = assay: Induction of apoptosis in TNF-stimulated human bronchial epithelial cells assessed as PARP cleavage after 2 hrs by Western blot analysis; assay type: functional, cell-based
Summary of the method: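 WI38 lung fibroblasts and bronchial epithelial cells were stimulated for 2 hours. The same Western blot was probed for PARP cleavage, total IκBα and phosphorylated IκBα.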

Blood = assay: Inhibition of LPS-induced TNF production in human whole blood after 3 hrs; assay type: functional, tissue-based
Macrophage [19] = assay: Inhibition of LPS-induced IkappaBalpha mRNA expression in mouse C57BL/6 mouse alveolar macrophages up to 50 uM by Northern blot analysis; assay type: functional, cell-based

Chain of Transcription factor p65 (Homo sapiens) (Q04206 whole entry): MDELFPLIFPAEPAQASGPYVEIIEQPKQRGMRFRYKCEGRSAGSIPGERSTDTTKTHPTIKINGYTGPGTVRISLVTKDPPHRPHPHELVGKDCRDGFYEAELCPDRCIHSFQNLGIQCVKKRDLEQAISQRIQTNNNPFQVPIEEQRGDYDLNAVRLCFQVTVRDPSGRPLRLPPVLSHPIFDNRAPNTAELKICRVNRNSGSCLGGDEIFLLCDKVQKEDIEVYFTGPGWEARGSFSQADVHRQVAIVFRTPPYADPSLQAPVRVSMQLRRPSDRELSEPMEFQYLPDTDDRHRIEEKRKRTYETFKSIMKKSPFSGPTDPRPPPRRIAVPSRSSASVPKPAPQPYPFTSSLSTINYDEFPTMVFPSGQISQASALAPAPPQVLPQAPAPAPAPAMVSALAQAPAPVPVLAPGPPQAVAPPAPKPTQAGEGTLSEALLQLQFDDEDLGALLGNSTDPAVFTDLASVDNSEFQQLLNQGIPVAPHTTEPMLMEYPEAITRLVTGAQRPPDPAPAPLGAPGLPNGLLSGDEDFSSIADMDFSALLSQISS
Chain of Transcription factor p65 (Mus musculus) (Q04207 whole entry): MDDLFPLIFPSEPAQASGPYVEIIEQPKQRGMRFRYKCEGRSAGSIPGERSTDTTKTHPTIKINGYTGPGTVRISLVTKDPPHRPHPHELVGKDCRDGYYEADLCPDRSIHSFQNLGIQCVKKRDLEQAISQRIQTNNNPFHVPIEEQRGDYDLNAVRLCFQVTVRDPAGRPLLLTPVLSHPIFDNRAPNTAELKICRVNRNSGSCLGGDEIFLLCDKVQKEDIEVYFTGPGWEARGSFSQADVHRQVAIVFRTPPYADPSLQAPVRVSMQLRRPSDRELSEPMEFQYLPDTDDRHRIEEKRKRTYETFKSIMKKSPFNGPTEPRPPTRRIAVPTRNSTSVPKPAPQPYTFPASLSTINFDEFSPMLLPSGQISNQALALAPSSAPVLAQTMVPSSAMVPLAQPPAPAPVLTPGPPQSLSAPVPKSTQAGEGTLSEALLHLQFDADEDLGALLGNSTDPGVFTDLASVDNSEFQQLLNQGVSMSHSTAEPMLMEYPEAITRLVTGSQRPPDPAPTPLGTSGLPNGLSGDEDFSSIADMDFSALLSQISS

- Activity [1]: Active
- Activity [2]: Active
- Activity [3]: Active
- Activity [4]: Active
- Activity (Mus musculus [5]): inactive
- Activity [13]: Active
- Activity [15]: Active
- Activity [16]: Active
- Activity [17]: Active
- Activity (Mus musculus [18]): Active
Compound: CCCCCCCCCC(=O)CC(=O)N[C@H]1CCOC1=O
- Activity (Macrophage [6]): Dose-dependent effect
- Activity (MEF [7]): Dose-dependent effect
- Activity (MEF [8]): Dose-dependent effect
- Activity (MEF [9]): Dose-dependent effect
- Activity (BMDM [10]): Active
- Activity (BMDM [11]): Active
- Activity (BMDM [12]): Active
- Activity (MEF [14]): Active
- Activity (Epithelial cell): Active
- Activity (Blood): Active
- Activity (Macrophage [19]): Active
